High-throughput results (PubChem)
VIM-2 inhibitor – blocks Pseudomonas aeruginosa VIM-2 metallo-beta-lactamase; AID 1527; inhibition, % at 5.6 µM; purified VIM-2, nitrocefin hydrolysis, epi-absorbance fluorescence; 290,000 tested, 0.89% active;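 active = inhibition above the mean of all tested compounds plus 3 SD, cutoff set per screening run, cut at about 7.5% in these data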;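 also: red hydrolysis product quenches plate fluorescence so inhibitors raise well fluorescence; 0% = enzyme with DMSO and 100% = DMSO without enzyme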
PfM18AAP inh-1 – blocks P. falciparum M18 aspartyl aminopeptidase | recombinant PfM18AAP, H-Glu-NHMec fluorogenic cleavage | inhibition, % at 7.35 µM | 290,000 tested, 1.2% active | AID 1822;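 active = inhibition above the campaign mean inhibition over all tested compounds plus 3 SD, cut at about 28% in these data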;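 also: 0% = plate median of test compound wells and 100% = 2 mM ZnCl2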
IMP-1 inh – inhibitors of Pseudomonas aeruginosa IMP-1 metallo-beta-lactamase; purified IMP-1, nitrocefin hydrolysis, epi-absorbance fluorescence; inhibition, % at 5.6 µM; 290,000 tested, 0.45% active; AID 1556;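 active = inhibition above the mean plus 3 SD of all compounds in the same screening run, cut at about 4.5% in these data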;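 also: 0% = IMP-1 with DMSO and 100% = DMSO wells lacking enzyme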
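System: purified IMP-1; amount: IMP-1 0.2 nM before substrate addition; compound: single dose, 5.6 µM; times: 25 °C, 15 min preincubation, 25 min reaction; signal: Epi-absorbance via hydrolysed-nitrocefin quenching of white-plate fluorescence, 480/530 nm, EDTA stop; benchmarks: DMSO with and without IMP-1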
CTSL1 counter-1 – cathepsin L1 inhibition, PFM18AAP counter-screen | recombinant F. hepatica cathepsin L1, Z-Leu-Arg-MCA fluorescence | inhibition, % at 5.96 µM | 300,000 tested, 0.49% active;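 active = inhibition above the mean of all tested compounds plus 3 SD, set per screening campaign, cut at about 17% in these data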;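 also: 0% = plate median of test compound wells and 100% = 1 µM Z-Phe-Ala-diazomethylketone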
PfM18AAP inh-2 – PfM18AAP inhibition, confirmation; 2,400 tested, 28% active; shares compounds with PfM18AAP inh-1; inhibition, % at 7.35 µM; recombinant PfM18AAP, H-Glu-NHMec fluorogenic cleavage;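 active = mean inhibition over replicate wells above the hit cutoff set for the earlier primary screen, cut at about 29% in these data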;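 also: 0% = median of test compound wells and 100% = 2 mM ZnCl2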
CTSL1 counter-2 – counter-screen for PFM18AAP inhibitors: confirmation of human cathepsin L inhibitors | purified cathepsin L1, Z-Leu-Arg-MCA fluorescence | inhibition, % at 5.96 µM | shares compounds with PfM18AAP inh-1 | 2,400 tested, under 10 active;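 active = average inhibition across replicates above the hit cutoff set in the earlier primary screen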;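 also: 0% = median of test compound wells and 100% = Z-Phe-Ala-diazomethylketone 1 µM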
Target sequence (P07711 whole entry, looked up): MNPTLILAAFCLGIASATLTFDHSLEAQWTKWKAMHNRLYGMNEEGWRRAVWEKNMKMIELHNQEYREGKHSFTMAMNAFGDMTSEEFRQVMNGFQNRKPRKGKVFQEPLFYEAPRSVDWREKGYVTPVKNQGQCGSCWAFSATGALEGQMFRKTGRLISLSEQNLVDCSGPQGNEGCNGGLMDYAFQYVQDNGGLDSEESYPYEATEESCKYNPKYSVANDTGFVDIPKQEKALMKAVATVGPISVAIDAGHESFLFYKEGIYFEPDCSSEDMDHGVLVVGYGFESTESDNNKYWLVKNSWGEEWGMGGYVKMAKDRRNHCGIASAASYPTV
* hit, by the source's call; . = no result given. In the library only some 2.7% were active in any assay of this set; here they are far more common.

SMILES | VIM-2 inhibitor | PfM18AAP inh-1 | IMP-1 inh | CTSL1 counter-1 | PfM18AAP inh-2 | CTSL1 counter-2
CC(=O)Nc1cccc(OCC(=O)NC(C)c2ccc3ccccc3c2)c1 (configuration not stated) | -0.9 | -16.9 | -1.5 | 8.0 | . | .
COc1cccc(CN(C)C(=O)CSCC(=O)Nc2cc(C)on2)c1OC | . | . | . | 0.3 | . | .
Cc1ccc(Cn2c(=N)n(CC(=O)c3ccccc3)c3ccccc32)cc1 | -1.6 | -5.6 | -3.2 | -5.1 | . | .
O=C(CN1C(=O)C2C3C=CC(C3)C2C1=O)OCC(=O)c1ccc([N+](=O)[O-])cc1 (configuration not stated) | 1.0 | 42.2* | 3.0 | -3.8 | -18.8 | -0.4
CCN(CC)c1ccc([N+](=O)[O-])cc1/C=N/NC(=O)CC#N | -4.9 | 23.9 | -2.1 | -1.1 | . | .
O=C(O)C(Cc1ccccc1)N1C(=O)c2ccccc2C1=O (configuration not stated) | -4.2 | 3.5 | -0.3 | -3.0 | . | .
Cc1ccc2sc(-c3ccc(NC(=O)CCN4C(=O)c5ccccc5C4=O)cc3)nc2c1 | -2.0 | 2.4 | -2.6 | -4.7 | . | .
O=C(O)c1cc(S(=O)(=O)O)cc(Nc2c3ccccc3nc3ccccc23)c1O | 0.3 | 35.3* | -1.6 | 3.1 | -26.9 | 0.4
O=[N+]([O-])/C(=C\Nc1ccc(F)cc1F)S(=O)(=O)c1ccccc1 | -1.0 | -0.7 | -1.2 | -2.2 | . | .
CC(=O)Nc1ccc2ccccc2c1 | -2.7 | -6.6 | -1.1 | -1.4 | . | .
Cc1ccc(NC(=O)c2sc3nc(N4CCOCC4)c4c(c3c2N)CC(C)(C)OC4)cc1 | -5.2 | 38.6* | -1.4 | 0.9 | -55.1 | 2.3
CC(C)(C)c1ccc(/C=N/Nc2nncn2N)cc1 | -3.6 | 51.0* | -5.0 | . | -18.3 | -1.2
CC(=O)NNC(=O)CN1C(=O)/C(=C/c2ccccc2)SC1=S | 5.5 | 34.5* | 9.6* | 1.0 | -29.5 | 4.3
COc1cccc(NC(=O)Nn2cnnc2)c1 | -0.2 | 63.0* | 1.3 | . | 49.3* | 0.7
Cc1c(C(=O)O)cccc1-n1c(C)cc(/C=N/Nc2ccc([N+](=O)[O-])cn2)c1C | -5.4 | 58.9* | -4.3 | 4.7 | -17.4 | 5.5
CCOc1ccc(CNC(=O)C2Cc3cc(S(=O)(=O)N4CCCCC4)ccc3N2C(C)=O)cc1 (configuration not stated) | -4.7 | 4.0 | 0.7 | -3.7 | . | .
O=c1c(-c2ccc([N+](=O)[O-])cc2)coc2c(O)c(O)ccc12 | 1.7 | 45.4* | -4.9 | 0.3 | 25.2 | -1.8
Cc1ccc(Nc2nc(N)nc(CSc3ncccn3)n2)cc1 | -5.5 | -12.7 | -2.0 | -0.9 | . | .
CCOc1cc(N2CCOCC2)c(OCC)cc1NC(=O)c1ccc(C)cc1 | -2.5 | -14.7 | -3.3 | 1.9 | . | .
CC(=O)c1cccc(N=c2scc(-c3ccc(S(=O)(=O)N4CCOCC4)cc3)n2CCO)c1 | 2.6 | 50.5* | 0.5 | -1.9 | -35.5 | 0.4
CCOc1ccccc1NC(=O)C1(S(=O)(=O)c2ccc(Cl)cc2)CC1 | -2.4 | 2.7 | -3.5 | -5.8 | . | .
Cc1cc(C)cc(NC(=O)N2CCNC(=O)C2CC(=O)Nc2cc(Cl)ccc2Cl)c1 (configuration not stated) | -1.9 | -9.1 | -3.5 | 6.1 | . | .
CC(=O)c1sc2nsc(SCCN3CCOCC3)c2c1N | 0.3 | 59.8* | -2.3 | -0.8 | 9.7 | 0.1
C[C@@H](NC(=O)[C@@H]1Cc2ccccc2CN1C(=O)OC(C)(C)C)C(=O)NCC1CCCO1 (some centres not stated) | -1.3 | -7.1 | -1.2 | -2.2 | . | .
CCOC(=O)c1cc(-c2nnc(-c3ccc(Oc4ccccc4)cc3)o2)c(C)nc1C | -0.2 | -12.0 | -2.4 | -3.4 | . | .
SMILES | VIM-2 inhibitor | PfM18AAP inh-1 | IMP-1 inh | CTSL1 counter-1 | PfM18AAP inh-2 | CTSL1 counter-2
O=C(O)CSc1ncn[nH]1 | -1.9 | 85.9* | -3.1 | -1.7 | 98.0* | -0.9
CSc1nnc2c3cc(F)ccc3n(Cc3ccccc3)c2n1 | . | . | . | 2.0 | . | .
N#C/C(=C\c1ccc(-c2cccc(C(F)(F)F)c2)o1)C(=O)Nn1cnnc1 | 0.9 | 33.5* | 1.7 | 4.6 | 16.1 | 7.6
N#Cc1c(N2C(=O)Nc3ccccc3N2O)sc2c1CCCCCC2 | 5.3 | 34.9* | 0.5 | -2.0 | -40.9 | 8.1
COc1ccc([N+](=O)[O-])cc1NC(=S)NC(C)=O | -1.8 | -4.7 | -1.8 | 0.9 | . | .
O=C(CSc1nnc(-c2ccc(O)cc2)n1Cc1ccco1)c1cccs1 | 0.0 | -6.9 | 2.1 | -4.3 | . | .
Cc1ccc(-c2nc(N/N=C/c3ccncc3)c3ccccc3n2)cc1 | -0.1 | 42.7* | -2.3 | 0.3 | -69.2 | 1.3
S=C(NCCc1ccccc1)Nc1c(Cl)cccc1Cl | -3.7 | 40.7* | -3.8 | 5.6 | -3.6 | -5.2
O=c1[nH]c2ccc(S(=O)(=O)Nc3ccccc3O)cc2[nH]1 | -1.3 | 50.3* | 0.7 | 1.5 | 46.5* | -1.5
CSc1ccc(/C=N\Nc2nncn2N)cc1 | -1.4 | 52.5* | -1.1 | 1.7 | -15.9 | -3.7
Cc1ccc(/C=N/Nc2nc(Cl)c(Cl)cc2Cl)s1 | -3.4 | 46.0* | -3.9 | 4.1 | -42.3 | -0.9
Cc1cccc(C)c1NC(=S)NCCc1ccc(O)c(O)c1 | -4.5 | 73.0* | -3.1 | 8.3 | 50.1* | -6.6
C/C(=N\Nc1cccc(C(=O)O)c1)c1ccc(Cl)s1 | -0.3 | 40.7* | -2.2 | -1.5 | -45.9 | -0.9
Oc1ccccc1C=Nc1cccc2ccccc12 | 0.4 | 12.0 | -2.3 | -2.6 | . | .
Cc1c(CNCCc2ccccc2Cl)c(C(=O)O)c(C)n1-c1ccccc1 | 2.7 | 0.1 | -1.2 | 3.0 | . | .
O=C(NC(=S)NC1CCSC1=O)c1ccc([N+](=O)[O-])cc1 (configuration not stated) | -1.0 | -0.5 | -3.1 | 3.3 | . | .
Cc1ccc(-c2nn(-c3ccccc3)cc2CO)cc1 | -5.4 | 1.0 | -1.3 | 1.4 | . | .
CN1C(=O)[C@@H]2[C@H](C1=O)[C@@H]1C(=O)Nc3ccccc3C(=O)N1[C@@H]2c1cccc(Br)c1 | . | . | . | -4.0 | . | .
CCOC(=O)C(=CNc1cscc1S(=O)(=O)C(C)C)C(=O)OCC | -0.6 | -0.8 | -3.3 | 0.0 | . | .
Cc1cc[n+](-c2nc([O-])n(-c3ccccc3)c2C=O)cc1 | -4.8 | -4.2 | -2.2 | . | . | .
Cc1cccc2sc(NNC(=O)c3ccc(S(=O)(=O)N4CCc5ccccc5C4)cc3)nc12 | -2.1 | 36.6* | -1.6 | 2.8 | -42.4 | -1.6
Cc1sc2ncnc(N/N=C/c3cccc(O)c3)c2c1C | -0.7 | 3.7 | -3.1 | -0.2 | . | .
CCc1cc2c(=O)oc(-c3ccc(F)cc3)nc2s1 | -0.5 | 1.5 | 0.3 | -0.3 | . | .
Cc1ccc(NC(=O)Nn2cnnc2)cc1Cl | -2.5 | 68.8* | -2.9 | 1.4 | 53.8* | -1.9
CN(Cc1cn(C)c2ccccc12)C(=S)Nc1cc(F)cc(F)c1 | -1.8 | 5.1 | -2.3 | -2.0 | . | .
O=C(CSc1ncn[nH]1)Nc1c(Br)cc([N+](=O)[O-])cc1Br | -2.0 | 49.8* | -4.8 | -5.1 | 22.8 | -13.0
Cn1c(=O)c2c(SCc3cccnc3)nc(CC(C)(C)C)nc2n(C)c1=O | 2.3 | -16.9 | -0.9 | 1.1 | . | .
